mABHD4 FP: ABHD4 inhibitors, primary screen, biochemical, fluorescence polarization, mouse; (Lyso)-N-acylphosphatidylethanolamine lipase (Mus musculus), Q8VD66; purified mABHD4, FP-Rh probe fluorescence polarization; inhibition, % at 8.92 µM; 370,000 tested, 0.54% active; AID 720543, 2013;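 active means inhibition exceeding the mean over every tested compound plus 3 SD, cut at about 30% in these data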;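 further: 0% = plate median of compound wells and 100% = S159A mutant with DMSO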
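assay system = mABHD4 protein | compound dosing = single nominal dose of 8.92 µM, 0.89% DMSO final | read-out basis = percent inhibition of probe binding, normalized to plate controls | schedule = Enzyme–compound pre-incubation 45 min, then probe 60 min, both 25 °C | detection = fluorescence polarization, excitation 525 nm, emission 598 nm, BODIPY TMR filters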
PRMT1 FP inh: PRMT1 methyltransferase inhibitors, primary screen, biochemical, fluorescence polarization. Protein arginine N-methyltransferase 1 (Homo sapiens), Q99873. recombinant PRMT1, activity-based probe fluorescence polarization. inhibition, % at 2.79 µM. 370,000 tested, 1.3% active;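 active means inhibition above about 21% made by adding two undisclosed values, limit read from the data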
SIAE primary: human SIAE inhibitors, primary screen, biochemical, fluorescence polarization, FP-Rh probe, 1536-well HTS | inhibition, % at 9.66 µM | AID 1053197, 2014 | 370,000 tested, 0.69% active | Sialate O-acetylesterase (Homo sapiens), Q9HAT2 | SIAE FP-Rh probe binding;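 active means inhibition above a cutoff: mean of compounds within the control limits plus 3 SD of those, cut at about 17% in these data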;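 further: 0% = plate median of compound wells and 100% = probe without SIAE protein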
Target sequence (Q9HAT2 whole entry, looked up): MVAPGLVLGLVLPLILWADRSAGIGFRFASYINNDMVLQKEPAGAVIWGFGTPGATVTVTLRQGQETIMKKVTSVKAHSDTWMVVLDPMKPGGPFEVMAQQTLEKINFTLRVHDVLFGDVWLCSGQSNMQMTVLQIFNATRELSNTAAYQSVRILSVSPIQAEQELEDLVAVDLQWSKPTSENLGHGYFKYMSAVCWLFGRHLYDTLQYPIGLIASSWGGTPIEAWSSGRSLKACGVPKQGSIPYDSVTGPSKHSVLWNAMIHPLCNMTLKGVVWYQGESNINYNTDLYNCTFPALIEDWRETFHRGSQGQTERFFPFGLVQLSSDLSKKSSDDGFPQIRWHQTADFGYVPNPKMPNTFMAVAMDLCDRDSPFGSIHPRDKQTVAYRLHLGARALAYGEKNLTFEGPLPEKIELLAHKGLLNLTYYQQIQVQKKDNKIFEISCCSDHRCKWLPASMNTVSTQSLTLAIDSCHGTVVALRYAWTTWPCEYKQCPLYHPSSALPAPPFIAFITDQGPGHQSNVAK
TCR-CD3 inh: inhibitors of human TCR-CD3 interaction, primary screen, biochemical, fluorescence, TAMRA-labeled TCR probe; T-cell receptor (TCR); inhibition, % at 9.4 µM; 360,000 tested, 0.37% active; in the data active means inhibition above about 19%;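 further: recombinant mutant TCR 2C K166C tagged with TAMRA read by polarization; 0% = receptor in buffer alone and 100% = receptor with positive control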
HTRA1 inhibitor: HTRA1 serine protease inhibitors, primary screen, biochemical, fluorescence polarization, HTS; recombinant HTRA1, FP-rhodamine activity-based probe; inhibition, % at 5.96 µM; 340,000 tested, 0.5% active; in the data active means inhibition above about 36%;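 further: 0% = enzyme with DMSO and 100% = wells lacking enzyme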
PRMT1 confirm: PRMT1 methyltransferase inhibitors, confirmation, biochemical, fluorescence polarization, triplicate | recombinant His-PRMT1, activity-based probe fluorescence polarization | inhibition, % at 2.79 µM | AID 687036, 2013 | 3,300 tested, 42% active | shares compounds with PRMT1 FP inh;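 active means mean inhibition across replicates above the hit cutoff derived for the earlier primary screen, cut at about 22% in these data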
* = called active by the depositor. A selection: hits, their analogues and other compounds. The true share with any hit is near 2.7%.

How did C=CCn1c(SCC(=O)NCC2CCCO2)nc2scc(-c3ccc(OC)cc3)c2c1=O (stereo not given) do in these assays?
mABHD4 FP: -1.8; PRMT1 FP inh: 3.7; SIAE primary: -0.9; TCR-CD3 inh: -3.1; HTRA1 inhibitor: -9.4

What do the screens show for `COc1ccc(CCN2C(=O)CC(NCc3ccc4c(c3)OCO4)C2=O)cc1OC` (stereo not given)?
HTRA1 inhibitor: 8.9

How did CCc1ccc2nc(N(CCN(C)C)C(=O)c3ccc4ncsc4c3)sc2c1 do in these assays?
mABHD4 FP: 9.3; PRMT1 FP inh: 42.6*; SIAE primary: -2.9; TCR-CD3 inh: -6.0; HTRA1 inhibitor: -4.7; PRMT1 confirm: 2.8

Results for COc1cc(N=c2ssnc2Cl)cc(OC)c1OC ?
mABHD4 FP: -5.1; PRMT1 FP inh: 97.3*; SIAE primary: 11.3; TCR-CD3 inh: -3.8; HTRA1 inhibitor: 4.0; PRMT1 confirm: 90.0*

How did NC(=O)C1(N2CCCCC2)CCN(C2CC(=O)N(CCc3ccccc3)C2=O)CC1 (stereo not given) do in these assays?
mABHD4 FP: -3.0; PRMT1 FP inh: 43.9*; SIAE primary: -4.9; TCR-CD3 inh: -2.4; HTRA1 inhibitor: 6.2; PRMT1 confirm: -4.1

Results for Cc1cc(C(N)=O)c2ccccc2n1 ?
mABHD4 FP: -3.0; PRMT1 FP inh: -2.4; SIAE primary: 12.0; TCR-CD3 inh: -1.5; HTRA1 inhibitor: -0.8

What do the screens show for `CS(=O)(=O)c1nc2c(cc1C#N)CCCC2`?
mABHD4 FP: 3.3; PRMT1 FP inh: -0.6; SIAE primary: 0.2; TCR-CD3 inh: 11.4; HTRA1 inhibitor: 17.6

How did Cc1cccc(NC(=O)C2CC(=O)n3cnnc3S2)c1 (stereo not given) do in these assays?
mABHD4 FP: -19.6; PRMT1 FP inh: 84.0*; SIAE primary: -4.4; TCR-CD3 inh: 3.2; HTRA1 inhibitor: -9.5; PRMT1 confirm: 60.4*

What do the screens show for `O=C(N/N=C/c1ccc[nH]1)c1cc2ccccc2cc1O`?
mABHD4 FP: 23.1; PRMT1 FP inh: 5.8; SIAE primary: 16.3; TCR-CD3 inh: 2.4; HTRA1 inhibitor: 30.4

Results for O=c1c2cc(Cl)ccc2oc2nc3n(c(=O)c12)CCCS3 ?
mABHD4 FP: -1.1; PRMT1 FP inh: 63.3*; SIAE primary: 3.4; TCR-CD3 inh: 1.4; HTRA1 inhibitor: -3.5; PRMT1 confirm: 52.1*

Results for CCCOc1ccc(N2C(=O)CC(N3CCC(C(=O)OCC)CC3)C2=O)cc1 (stereo not given) ?
mABHD4 FP: 4.9; PRMT1 FP inh: 56.0*; SIAE primary: 0.6; TCR-CD3 inh: 0.7; HTRA1 inhibitor: 0.9; PRMT1 confirm: 6.2

How did CC(=NNC(=O)c1cc(C)nc2ccccc12)c1ccc(N2CCOCC2)cc1 do in these assays?
mABHD4 FP: 4.3; PRMT1 FP inh: -1.6; SIAE primary: 2.9; TCR-CD3 inh: 0.1; HTRA1 inhibitor: 1.0

What do the screens show for `COC(=O)/C=C/S(=O)(=O)c1ccc(NC(C)=O)cc1`?
mABHD4 FP: -1.3; PRMT1 FP inh: 72.9*; SIAE primary: 3.6; TCR-CD3 inh: -1.3; HTRA1 inhibitor: 0.8; PRMT1 confirm: 28.6*

How did COc1ccc(N2C(=O)CC(N3CCCCC3)C2=O)cc1 (stereo not given) do in these assays?
mABHD4 FP: 3.2; PRMT1 FP inh: 80.0*; SIAE primary: 8.9; TCR-CD3 inh: 0.8; HTRA1 inhibitor: -5.5; PRMT1 confirm: -0.1

Results for CCCCN1CC(C)(C)[C@H](CC(=O)NC)C1=O ?
mABHD4 FP: -0.9; PRMT1 FP inh: 0.9; SIAE primary: 0.8; TCR-CD3 inh: -1.1; HTRA1 inhibitor: 5.3

How did O=C(O)Cc1sc(N/N=C\c2ccncc2)nc1-c1ccccc1 do in these assays?
mABHD4 FP: 12.6; PRMT1 FP inh: 40.7*; SIAE primary: 3.8; TCR-CD3 inh: -6.9; HTRA1 inhibitor: -0.4; PRMT1 confirm: 10.5

What do the screens show for `NC(Cc1ccc(O)c([N+](=O)[O-])c1)C(=O)O` (stereo not given)?
mABHD4 FP: 10.9; PRMT1 FP inh: -1.7; SIAE primary: 3.9; TCR-CD3 inh: -1.7; HTRA1 inhibitor: 1.5

Results for CC(C)(C)c1ccc(OCCNCc2ccccc2)cc1 ?
mABHD4 FP: 13.4; PRMT1 FP inh: -2.2; SIAE primary: -1.1; TCR-CD3 inh: -2.2; HTRA1 inhibitor: 1.8

Results for CC[n+]1c(/C=C(\C)SC)sc2ccccc21 ?
mABHD4 FP: 2.8; PRMT1 FP inh: 34.5*; SIAE primary: 0.4; TCR-CD3 inh: 1.0; HTRA1 inhibitor: 2.6; PRMT1 confirm: 13.1

Source: PubChem BioAssay
